# Only some compounds are listed: those with a hit (about 2.5% of all), similar ones and a draw of the others.
# TRPC4 act = activators of mouse TRPC4 channel, primary screen, Fluo4 calcium, HEK293 TRPC4beta/mu-opioid cells; Short transient receptor potential channel 4 (Mus musculus), Q9QUQ5; Fluo4 calcium fluorescence; stronger effect = higher value; B-score at 10 µM; actives 0.49% (n = 310,000); AID 2237, 2010;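 active = B-score above 5 SD of library B-scores, and initial fluorescence ratio not above library mean plus 5 SD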;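 note: positive B-score marks a calcium rise read as TRPC4 activation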
#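 Incubation: 45 min room-temperature Fluo4 loading, 110 s read / System: HEK293 cells stably co-expressing mouse TRPC4beta and mu-opioid receptor / Signal: Fluo4 fluorescence, kinetic / Control set: buffer (low) and maximal DAMGO (high) / Measure: integrated baseline-normalised fluorescence ratio, converted to per-well B score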
# TRPC6 act = mouse TRPC6 channel activators, primary screen, cell-based, HEK293, membrane potential dye. Short transient receptor potential channel 6 (Mus musculus), Q61143. HEK293-TRPC6 membrane potential dye fluorescence; stronger effect = higher value. B-score at 10 µM. actives 0.13% (n = 310,000);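 active = B-score of the integrated fluorescence ratio above library mean plus 3 SD, and starting fluorescence ratio within library mean plus 5 SD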;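 note: higher score means more depolarization so channel activation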
# Target sequence (Q61143 whole entry, looked up): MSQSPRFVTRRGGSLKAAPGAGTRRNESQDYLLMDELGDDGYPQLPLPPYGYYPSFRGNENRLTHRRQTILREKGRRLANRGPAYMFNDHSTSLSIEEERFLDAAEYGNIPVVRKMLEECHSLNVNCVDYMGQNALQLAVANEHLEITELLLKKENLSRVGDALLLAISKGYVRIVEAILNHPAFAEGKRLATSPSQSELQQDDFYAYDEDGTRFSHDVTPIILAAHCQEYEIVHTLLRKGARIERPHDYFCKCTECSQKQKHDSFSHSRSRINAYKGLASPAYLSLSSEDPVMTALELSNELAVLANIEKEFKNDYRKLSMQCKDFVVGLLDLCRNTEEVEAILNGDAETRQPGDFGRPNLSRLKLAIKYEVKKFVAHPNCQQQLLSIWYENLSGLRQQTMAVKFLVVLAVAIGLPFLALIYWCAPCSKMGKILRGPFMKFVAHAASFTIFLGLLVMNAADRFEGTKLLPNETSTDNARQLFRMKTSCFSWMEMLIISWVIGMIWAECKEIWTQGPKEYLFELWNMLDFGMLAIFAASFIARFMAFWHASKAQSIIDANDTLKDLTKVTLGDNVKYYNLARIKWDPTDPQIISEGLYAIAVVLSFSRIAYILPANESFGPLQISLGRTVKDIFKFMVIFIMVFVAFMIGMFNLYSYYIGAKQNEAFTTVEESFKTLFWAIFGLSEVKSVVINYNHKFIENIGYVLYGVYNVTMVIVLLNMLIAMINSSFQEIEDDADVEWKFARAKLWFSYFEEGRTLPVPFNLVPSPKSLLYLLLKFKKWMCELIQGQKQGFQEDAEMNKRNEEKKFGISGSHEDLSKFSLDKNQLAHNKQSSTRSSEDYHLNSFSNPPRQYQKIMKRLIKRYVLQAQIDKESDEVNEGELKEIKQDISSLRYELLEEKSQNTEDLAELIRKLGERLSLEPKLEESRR
# TRPC6 inhibitor = mouse TRPC6 channel inhibitors, primary screen, cell-based, HEK293, membrane potential dye. Short transient receptor potential channel 6 (Mus musculus), Q61143. actives 1.1% (n = 310,000). ACh-evoked depolarization; stronger effect = lower value. B-score at 10 µM. AID 2553, 2010;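 active = B-score under library mean minus 3 SD, initial fluorescence not abnormally high, positive integrated signal ratio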;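 note: B-score derived from integrated fluorescence ratio over the kinetic read; more negative B-score means stronger inhibition of depolarization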
# TRPC4 inh = inhibitors of mouse TRPC4 channel, primary screen, Fluo4 calcium, HEK293 TRPC4beta/mu-opioid cells; Short transient receptor potential channel 4 (Mus musculus), Q9QUQ5; DAMGO-evoked Fluo4 calcium flux; stronger effect = lower value; B-score at 10 µM; actives 0.39% (n = 300,000); AID 2247, 2010;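 active = B-score over 3 SD under the library average, no early fluorescence shift, positive overall ratio signal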
#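 test system = HEK293 cells with stable TRPC4beta plus mu-opioid receptor expression | detection = Fluo4 Ca2+ flux fluorescence | read-out = integrated fluorescence ratio relative to baseline, converted to per-well B score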
# Platelet DG rel = inhibitors of platelet dense granule secretion, primary screen, cell-based, MLPCN, human platelets; human platelet-rich plasma, SFLLRN dense granule ATP release, luminescence; inhibition, %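 (compounds screened at 7.5 µM in platelet-rich plasma)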; actives 0.22% (n = 300,000);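 active = mean replicate score, as percent of positive control, at or above 50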
# TRPC4 potent = positive allosteric modulators of TRPC4, primary screen, cell-based, mouse TRPC4beta, HEK293 mu-opioid, Fluo-4 calcium; DAMGO EC20, Fluo-4 Ca2+ flux; stronger effect = higher value; B-score at 10 µM; actives 0.42% (n = 310,000); AID 2227, 2009;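 active = B-score of calcium response area above 5 SD of library B-scores, with initial fluorescence ratio within 5 SD of library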;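 note: B-score of integrated fluorescence ratio over time as area under calcium response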
# TRPC4 sel inh 2 = second selectivity test of TRPC6 inhibitors: effect on mouse TRPC4; shares compounds with TRPC6 inhibitor; HEK293 TRPC4/MOR, membrane potential dye fluorescence; channel activated by saturating DAMGO dose; inhibition, % at 10 µM; actives 42% (n = 920); AID 2776;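 active = compounds whose fluorescence signal differed from control wells by over 3 SD, either direction, in both duplicate plates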
# TRPC4 spec = mouse TRPC4 modulation by TRPC6 hits, confirmation, selectivity assay for TRPC6 inhibitor project, cell-based, HEK293 TRPC4/mu-opioid, membrane potential dye | shares compounds with TRPC6 inhibitor | AID 2777, 2010 | membrane potential fluorescence | activity change, negative = inhibition, % at 10 µM | actives 61% (n = 920);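 active = rise or fall in signal beyond 3 SD of buffer-only wells in both replicate plates, either sign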;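 note: integrated kinetic ratio of fluorescence range over baseline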
# HEK293 MPD ctr 2-1 = nonspecific membrane potential effects, parental HEK293, confirmation, counter-screen for TRPC6 inhibitor project, cell-based, second counter screen | shares compounds with TRPC6 inhibitor | parental HEK293 membrane potential dye fluorescence; maximal acetylcholine challenge after compound addition | signal change vs control, % at 10 µM | actives 31% (n = 920);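 active = membrane potential signal moving either way by over 3 SD of the maximum-effect control, in both duplicate plates, meaning non-specific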
# HEK293 MPD ctr-1 = membrane potential modulation in parental HEK293, confirmation, counter-screen for TRPC6 inhibitor project, cell-based. shares compounds with TRPC6 inhibitor. parental HEK293 membrane potential dye fluorescence. membrane potential signal change, % at 10 µM. actives 60% (n = 920). AID 2780, 2010;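 active = membrane potential signal shifting up or down by more than 3 SD of buffer-only wells, on both duplicate plates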
# HEK293 MPD ctr-2 = parental HEK293 membrane potential modulation, confirmation, counter-screen for TRPC6 modulator project, cell-based; shares compounds with TRPC6 inhibitor; membrane potential dye fluorescence; membrane potential signal change, % at 10 µM; actives 51% (n = 2,400); AID 488924, 2010;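 active = membrane potential signal moves up or down beyond 5 SD from buffer-only wells, on both duplicate plates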
# HEK293 MPD ctr 2-2 = second counter-screen for TRPC6 modulators: effect in parental HEK293 cells. actives 14% (n = 2,400). inhibition, % at 10 µM. membrane potential dye fluorescence; after compound, maximal acetylcholine stimulation. shares compounds with TRPC6 inhibitor;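 active = membrane potential signal drops by more than 5 SD from the mean control signal, in both duplicate plates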;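 note: plate controls were acetylcholine ECmax control wells for no effect and buffer only wells for full effect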
# TRPC4 ctr mod = TRPC4 modulation by TRPC6 hit compounds, confirmation, selectivity assay for TRPC6 modulator project, cell-based, HEK293 TRPC4/mu-opioid, membrane potential dye, mouse | membrane potential fluorescence | actives 69% (n = 2,400) | AID 488927, 2010 | shares compounds with TRPC6 inhibitor | percent change from control (negative = decrease, positive = increase), % at 10 µM;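 active = membrane potential signal moved up or down beyond 5 SD of buffer control wells, in both duplicate plates, actives on both sides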;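 note: plate controls were assay buffer wells for no effect and DAMGO maximal-effect wells for full effect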
# TRPC4/MOR inh 2 = mouse TRPC4 off-target activity of TRPC6 modulators, second screen. shares compounds with TRPC6 inhibitor. HEK293 TRPC4/mu-opioid, membrane potential dye fluorescence; stimulated with maximal-effect DAMGO. inhibition, % at 10 µM. actives 55% (n = 2,400). AID 488928;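 active = drop in membrane potential signal beyond 5 SD of the control wells in both duplicate plates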;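 note: TRPC4 counter screen for TRPC6 hits run under conditions tuned for TRPC6 not TRPC4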
# TRPC6 inh conf = mouse TRPC6 channel inhibitors, confirmation, HEK293 cells, membrane potential dye, duplicate; actives 43% (n = 3,300); ACh-evoked depolarization; shares compounds with TRPC6 inhibitor; inhibition, % at 10 µM; AID 488960, 2010;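 active = fluorescence ratio falls more than 5 SD below the full-stimulation control mean, in both duplicate runs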;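 note: integrated fluorescence ratio of peak minus minimum over baseline after agonist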
# TRPC6 act conf = mouse TRPC6 channel activators, confirmation, HEK293 cells, membrane potential dye, duplicate. shares compounds with TRPC6 inhibitor. HEK293-TRPC6 membrane potential dye fluorescence, FDSS. activation, % at 10 µM. actives 11% (n = 2,800);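 active = ratio signal rise beyond 5 SD above unstimulated control wells' mean, seen in both duplicate runs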;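 note: plate controls were buffer EC0 wells for no effect and acetylcholine ECmax response for full effect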
# Numbers without * were called inactive; i = inactive; . = no result given.
SMILES,TRPC4 act,TRPC6 act,TRPC6 inhibitor,TRPC4 inh,Platelet DG rel,TRPC4 potent,HEK293 MPD ctr-2,HEK293 MPD ctr 2-2,TRPC4 ctr mod,TRPC4/MOR inh 2,TRPC6 inh conf,TRPC6 act conf,others
O=[N+]([O-])c1ccc2nc(-c3ccncc3)[nH]c2c1,i,i,-6.36*,i,9.4,i,-304.5%*,59.5%*,-52.0%*,35.5%*,i,i,
Cc1cc([N+](=O)[O-])c(C)cc1-c1ccc(/C=N/n2cnnc2)o1,i,i,-5.8*,i,12.7,i,-107.5%*,i,-23.0%*,34.0%*,i,i,
CCN(CC)CCCNc1nc2ccccc2c2nc(-c3ccncc3)nn12,i,i,-7.24*,i,3.0,i,.,.,.,.,68.8%*,i,TRPC4 sel inh 2=61.0%*;TRPC4 spec=-23.4%*;HEK293 MPD ctr 2-1=-0.5%*;HEK293 MPD ctr-1=-315.5%*
CN1CCN(CC(O)(c2ccc(Cl)cc2)c2ccc(Cl)cc2)CC1,i,i,-7.26*,i,5.2,i,.,.,.,.,i,i,TRPC4 sel inh 2=i;TRPC4 spec=4.3%*;HEK293 MPD ctr 2-1=i;HEK293 MPD ctr-1=1.8%*
Cc1nn(C)c(Oc2ccc(Cl)cc2)c1C(=O)Nc1ccc(F)cc1F,i,i,i,i,-2.2,i,.,.,.,.,.,.,
Cc1ccc(C(=O)Nc2c(-c3cccs3)nc3cc(C)ccn23)cc1,i,i,i,i,7.4,i,.,.,.,.,.,.,
O=C(NC1CCCCC1)C1CCN(C(=O)c2ccc(Cl)cc2)CC1,i,i,i,i,-4.5,i,.,.,.,.,.,.,
N#CC1=C(N)SC(C(=O)c2ccccc2)C1c1cccs1 (stereo unspecified),i,i,i,i,0.5,i,.,.,.,.,.,.,
O=C(O)C1=C[C@@H](C2CCCCC2)C[C@@H](OCCCCO)O1,i,i,i,i,-0.5,i,.,.,.,.,.,.,
Cc1cccc(N2CCN(C(=O)C(C)n3nc(C)n4c(cc5occc54)c3=O)CC2)c1C (stereo unspecified),i,i,-5.07*,i,2.6,i,i,i,13.5%*,i,i,.,
COc1ccc(NC(=S)N(CCCN2CCC(C)CC2)Cc2cccs2)cc1Cl,i,i,-5.99*,i,23.9,i,i,i,i,84.5%*,48.5%*,i,
N=c1n(Cc2ccccc2)c2ccccc2n1CC(O)c1ccccc1 (stereo unspecified),i,i,-7.76*,i,0.8,i,.,.,.,.,i,i,TRPC4 sel inh 2=28.5%*;TRPC4 spec=27.2%*;HEK293 MPD ctr 2-1=i;HEK293 MPD ctr-1=10.4%*
CC(C)(C)NC(=S)N/N=C\c1ccc(-c2ccc([N+](=O)[O-])cc2)o1,i,17.6*,i,i,-6.8,16*,i,i,51.0%*,i,i,i,
CCOC(=O)c1cnc2c(Cl)cccc2c1NCCN(C)C,i,i,-9.18*,i,-24.6,i,.,.,.,.,72.6%*,i,TRPC4 sel inh 2=68.0%*;TRPC4 spec=-26.2%*;HEK293 MPD ctr 2-1=18.0%*;HEK293 MPD ctr-1=-448.0%*
Cc1cc(C)cc(NC(=O)C2C3C=CC4(O3)C2C(=O)N(CCN2CCCCC2)C4C(=O)NC2CCCCC2)c1 (stereo unspecified),i,i,i,i,-6.5,i,.,.,.,.,.,.,
O=C(CSc1ccc2c(c1)OCCO2)NCCc1ccc(Cl)cc1Cl,i,i,-5.44*,i,-0.3,i,350.0%*,i,16.0%*,i,i,i,
COc1cc(OC)cc(C(=O)N2CCC(n3c(C)nc4cc(F)ccc43)CC2)c1,i,20.1*,i,i,-3.8,i,i,i,i,i,.,163.0%*,
CCN(CC)CCNC(=O)c1ccc(NC(=O)c2cc(S(=O)(=O)N3CCCCC3)ccc2C)cc1,i,i,-5.26*,i,5.1,i,i,65.0%*,10.5%*,i,60.0%*,i,
COC(=O)c1c(-c2ccc3ccccc3c2)csc1NC(=O)Cc1ccc(OC)c(OC)c1,i,i,-5.75*,i,-5.9,i,i,i,i,i,i,i,
COc1cc(OC)c(NC(=O)CN(C)S(=O)(=O)c2ccc(-c3ccc(=O)[nH]n3)s2)cc1Cl,i,i,i,i,3.5,i,.,.,.,.,.,.,
